pIC50: −log10 of the molar value.
How the values were obtained:
[1] = Cytotoxicity against human Bel7402 cells after 48 hrs by MTT assay; format: cell-based, Bel-7402; conditions: for pIC50: Homo sapiens, Bel-7402, 48 h, read-out: IC50; for Activity: human, bel-7402, 48 h; for IC50: bel-7402
Outline: (§1)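 Cells seeded in 96-well plates and exposed to serial dilutions of test compound spanning 10-2 to 102 µM. Incubated 48 h at 37 °C in humidified air with 5% CO2. Growth inhibition read by MTT. IC50 taken as the concentration (µM) giving 50% inhibition of cell growth.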

[2] = Cytotoxicity against human BGC823 cells after 48 hrs by MTT assay; format: cell-based, BGC-823; conditions: for pIC50: Homo sapiens, BGC-823, 48 h; for Activity: human, bgc-823, 48 h; outline: as §1
HL-60 = test: Cytotoxicity against human HL60 cells after 48 hrs by MTT assay; format: cell-based; conditions: for pIC50: Homo sapiens, HL-60, 48 h; for Activity: human, hl-60, 48 h; outline: as §1

| Compound | pIC50 [1] | pIC50 [2] | pIC50 (HL-60) | Activity [1] | Activity [2] | Activity (HL-60) | IC50 [1] |
| --- | --- | --- | --- | --- | --- | --- | --- |
| COC(=O)C1=CC[C@@]23CC[C@@H]([C@@](C)(/C=C/C=C(\C)C(=O)O)OC2=O)[C@@]3(OC(C)=O)CC1 [PSEUDOLARIC ACID B] | < 4.00 | < 4.00 | 6.23 | – | – | – | – |
| CC1=CC[C@@]23CC[C@@H]([C@@](C)(/C=C/C=C(\C)C(=O)OCC(O)CO)OC2=O)[C@@]3(O)CC1 (stereo partly drawn) | – | – | – | Not Active | Not Active | Not Active | – |
| O=c1[nH]cc(F)c(=O)[nH]1 [FLUOROURACIL] | 4.63 | 4.51 | 6.80 | – | – | – | – |
| CC(=O)O[C@]12CCC(C)=CC[C@]13CC[C@H]2[C@@](C)(/C=C/C=C(\C)C(=O)O)OC3=O [PSEUDOLARIC ACID A] | < 4.00 | < 4.00 | 5.82 | – | – | – | – |
| COC(=O)C1=CC[C@@]23CC[C@@H]([C@@](C)(/C=C/C=C(\C)C(=O)OCC(O)CO)OC2=O)[C@@]3(O)CC1 (stereo partly drawn) | – | – | – | Not Active | Not Active | Not Active | – |
| CC1=CC[C@@]23CC[C@@H]([C@@](C)(/C=C/C=C(\C)C(=O)O[C@@H]4O[C@H](CO)[C@@H](O)[C@H](O)[C@H]4O)OC2=O)[C@@]3(O)CC1 | – | – | – | – | Not Active | Not Active | Not Active |
| CC(=O)O[C@]12CC=C(C)[C@H](O)C[C@]13CC[C@H]2[C@@](C)(/C=C/C=C(\C)C(=O)O)OC3=O [PSEUDOLARIC ACID G] | < 4.00 | < 4.00 | 4.96 | – | – | – | – |
| CC(=O)O[C@]12CC=C(C)C(=O)C[C@]13CC[C@H]2[C@@](C)(/C=C/C=C(\C)C(=O)O)OC3=O [PSEUDOLARIC ACID F] | < 4.00 | – | 4.26 | – | Not Active | – | – |
| CC(=O)O[C@]12CCC(C(=O)O)=CC[C@]13CC[C@H]2[C@@](C)(/C=C/C=C(\C)C(=O)O)OC3=O [PSEUDOLARIC ACID C2] | – | < 4.00 | – | Not Active | – | Not Active | – |
| COC(=O)C1=CC[C@@]23CC[C@@H]([C@@](C)(/C=C/C=C(\C)C(=O)O)OC2=O)[C@@]3(O)CC1 [PSEUDOLARIC ACID C] | – | – | – | – | Not Active | Not Active | Not Active |
| CC1=CC[C@@]23CC[C@@H]([C@@](C)(/C=C/C=C(\C)C(=O)O)OC2=O)[C@@]3(O)CC1 [DEACETYLPSEUDOLARIC ACID A] | – | – | – | Not Active | Not Active | Not Active | – |
